In experiment [1] the target is Melanocyte-stimulating hormone receptor (Homo sapiens, UniProt Q01726). The experiment can be described thus: Binding affinity towards Melanocortin 1 receptor using [125I]NDP-MSH. The gist of the method: (§1)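 Human MC1, MC3, MC4 or MC5 receptor expressed in Sf9 cells by recombinant virus infection for 72 h; membranes prepared from these cells. Membranes (10 µg protein/100 µL) incubated with [125I]NDP-MSH and competing unlabeled ligand in 20 mM K-Hepes pH 7.4, 5 mM NaCl, 1 mM CaCl2, 0.5 mM MgCl2, 0.5 mg/mL BSA for 3 h at 25 °C. Ended by filtration through glass-fiber filters. Nonspecific binding set with 3 µM NDP-MSH.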

Another experiment concerns the target Melanocortin receptor 3 (Homo sapiens, UniProt P41968). The experiment can be described thus: Binding affinity towards Melanocortin 3 receptor using [125I]NDP-MSH. The gist of the method:
as §1

The target in the next experiment is Melanocortin receptor 4 (Homo sapiens, UniProt P32245). The experiment can be described thus: Binding affinity towards Melanocortin 4 receptor using [125I]NDP-MSH. A digest of the protocol: as §1
Another experiment has as its target Melanocortin receptor 5 (Homo sapiens, UniProt P33032). Put plainly: Binding affinity towards Melanocortin 5 receptor using [125I]NDP-MSH. A digest of the protocol: as §1

Molecules are shown by their SMILES.

Chain of Melanocortin receptor 5 (P33032 whole entry): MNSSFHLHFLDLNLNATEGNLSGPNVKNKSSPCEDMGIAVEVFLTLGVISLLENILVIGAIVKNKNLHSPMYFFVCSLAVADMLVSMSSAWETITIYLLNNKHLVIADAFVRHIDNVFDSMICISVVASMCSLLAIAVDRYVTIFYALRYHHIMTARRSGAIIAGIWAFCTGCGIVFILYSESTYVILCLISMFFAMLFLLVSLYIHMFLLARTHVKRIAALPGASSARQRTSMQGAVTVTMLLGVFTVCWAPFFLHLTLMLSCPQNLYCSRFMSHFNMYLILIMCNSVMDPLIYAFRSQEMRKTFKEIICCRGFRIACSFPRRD
Chain of Melanocyte-stimulating hormone receptor (Q01726 whole entry): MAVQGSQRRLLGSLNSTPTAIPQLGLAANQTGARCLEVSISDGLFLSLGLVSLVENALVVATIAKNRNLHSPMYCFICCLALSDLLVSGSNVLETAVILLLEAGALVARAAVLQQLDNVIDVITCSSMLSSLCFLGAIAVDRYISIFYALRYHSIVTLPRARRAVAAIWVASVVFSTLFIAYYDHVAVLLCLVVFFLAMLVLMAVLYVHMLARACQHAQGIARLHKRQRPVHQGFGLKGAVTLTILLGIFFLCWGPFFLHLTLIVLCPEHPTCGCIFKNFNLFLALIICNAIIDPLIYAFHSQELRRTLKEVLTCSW
Chain of Melanocortin receptor 3 (P41968 whole entry): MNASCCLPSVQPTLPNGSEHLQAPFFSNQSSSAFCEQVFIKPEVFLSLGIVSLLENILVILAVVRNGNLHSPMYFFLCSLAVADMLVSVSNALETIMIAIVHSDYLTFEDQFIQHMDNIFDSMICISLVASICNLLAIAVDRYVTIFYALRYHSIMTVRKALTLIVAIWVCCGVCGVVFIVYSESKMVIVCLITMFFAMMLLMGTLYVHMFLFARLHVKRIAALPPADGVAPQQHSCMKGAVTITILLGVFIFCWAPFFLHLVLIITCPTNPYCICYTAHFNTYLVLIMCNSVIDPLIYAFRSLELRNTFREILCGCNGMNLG
Chain of Melanocortin receptor 4 (P32245 whole entry): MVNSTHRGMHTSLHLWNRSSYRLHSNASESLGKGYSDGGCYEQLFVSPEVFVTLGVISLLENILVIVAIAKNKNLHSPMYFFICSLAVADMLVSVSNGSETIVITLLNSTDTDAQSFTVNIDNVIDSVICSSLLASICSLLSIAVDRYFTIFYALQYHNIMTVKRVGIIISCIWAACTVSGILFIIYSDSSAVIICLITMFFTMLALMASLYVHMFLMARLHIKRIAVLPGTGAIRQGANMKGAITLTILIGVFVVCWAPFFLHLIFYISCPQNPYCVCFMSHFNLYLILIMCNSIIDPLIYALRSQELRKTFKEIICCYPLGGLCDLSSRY

Take `O=C(N[C@H](Cc1ccc(Cl)cc1)C(=O)N1CCN(c2ccccc2)CC1)C1Cc2ccccc2CN1` (stereo partly specified): the inhibitory constant (Ki) came out at 13 µM in experiment [1], 15 µM at Melanocortin receptor 3, 30 µM at Melanocortin receptor 4 and 17 µM on Melanocortin receptor 5.
On to `O=C(N[C@H](Cc1ccc(Cl)cc1)C(=O)N1CCN(C2CCCCC2)CC1)C1Cc2ccccc2CN1` (stereo partly specified), for which the inhibition constant Ki in experiment [1] came to 11 µM; on Melanocortin receptor 3 it was 6.8 µM; on Melanocortin receptor 4 it was 1.4 µM; at Melanocortin receptor 5, 8.2 µM.
With `O=C(N[C@H](Cc1ccc(Cl)cc1)C(=O)N1CC[N+]([O-])(C2CCCCC2)CC1)C1Cc2ccccc2CN1` (stereo partly specified), the inhibition constant Ki in experiment [1] came out at 152 µM; at Melanocortin receptor 3, 114 µM; at Melanocortin receptor 4, 57 µM; on Melanocortin receptor 5, 102 µM.
`O=C(N[C@H](Cc1ccc(Cl)cc1)C(=O)N1CCC(Cn2cncn2)(C2CCCCC2)CC1)[C@H]1Cc2ccccc2CN1` yielded a Ki on Melanocortin receptor 5 of 5 µM. This counts as single-digit micromolar.
As for `O=C(N[C@H](Cc1ccc(Cl)cc1)C(=O)N1CCN(C2(Cn3cncn3)CCCCC2)CC1)C1Cc2ccccc2CN1` (stereo partly specified), the inhibitory constant (Ki) turned out to be 3.2 µM in experiment [1], 5.6 µM at Melanocortin receptor 3, 1 µM on Melanocortin receptor 4 and 14 µM at Melanocortin receptor 5.
Consider `O=C(N[C@H](Cc1ccc(Cl)cc1)C(=O)N1CCN(C2CCCCC2Cn2cncn2)CC1)C1Cc2ccccc2CN1` (stereo partly specified), for which the inhibitory constant (Ki) stood at 2 µM in experiment [1], 5.2 µM at Melanocortin receptor 3, 0.39 µM on Melanocortin receptor 4 and 16 µM at Melanocortin receptor 5.
Turning to `O=C(N[C@H](Cc1ccc(Cl)cc1)C(=O)N1CCN(C2(Cn3cncn3)CCCC2)CC1)C1Cc2ccccc2CN1` (stereo partly specified), the Ki amounted to 0.53 µM in experiment [1], 8.8 µM at Melanocortin receptor 3, 1.5 µM on Melanocortin receptor 4 and 18 µM on Melanocortin receptor 5.
On to `O=C(N[C@H](Cc1ccc(Cl)cc1)C(=O)N1CCN([C@H]2CCCC[C@@H]2n2cncn2)CC1)C1Cc2ccccc2CN1` (stereo partly specified), for which the inhibition constant Ki in experiment [1] turned out to be 2.2 µM; at Melanocortin receptor 3, 6.5 µM; at Melanocortin receptor 4, 0.86 µM; on Melanocortin receptor 5, 17 µM.
On to `O=C(N[C@H](Cc1ccc(Cl)cc1)C(=O)N1CCN([C@@H]2CCCC[C@H]2n2cncn2)CC1)C1Cc2ccccc2CN1` (stereo partly specified), for which the inhibitory constant (Ki) in experiment [1] turned out to be 2 µM; at Melanocortin receptor 3 it was 4.4 µM; at Melanocortin receptor 5, 9.8 µM.
Take `O=C(N[C@H](Cc1ccc(Cl)cc1)C(=O)N1CC[N+]([O-])(c2ccccc2)CC1)C1Cc2ccccc2CN1` (stereo partly specified): the inhibitory constant (Ki) in experiment [1] was determined as 36 µM; at Melanocortin receptor 3, 35 µM; on Melanocortin receptor 4, 169 µM; on Melanocortin receptor 5, 94 µM.
